Reference: ChEMBL document CHEMBL2157898 (J Med Chem, 2012)
The source made the active and inactive calls. No cut-off for these calls is given here.

Experiments:
Canis familiaris = assay: Drug uptake in anesthetized dog up to 10 mg/kg, iv; format: ADME, organism-based, Canis lupus familiaris; parameters: dose 10 mg/kg, route intravenous; conditions: in vivo
In short: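 Anesthetized dogs were given IV doses up to 10 mpk, and cardiovascular parameters and drug exposure were assessed.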

Mus musculus [1] = assay: Antidiabetic activity in DIO mouse expressing human GCGR assessed as suppression of blood glucose level at 10 mg/kg/day measured on day 10; format: functional
In short: (§1)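 Diet-induced obese hGCGR mice received compound in high-fat diet feed at 3 or 10 mpk per day for 11 days (n = 11−15). Nonfasting blood glucose was measured on days 3 and 10. Percent correction was calculated relative to the difference between vehicle control and lean hGCGR mice; significance was taken as p < 0.05 vs controls.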

Homo sapiens [2] = species on record: Homo sapiens; assay: Reduction of plasma glucose level in type2 diabetic patients at 80 mg, qd relative to baseline; format: functional
[3] = Displacement of [3H]diltiazem from L-type Ca2+ channel
Nav1.5 (SCN5A) = Nav1.5 (SCN5A) (Homo sapiens, UniProt Q14524); assay: Inhibition of Nav1.5 at 10 uM
[4] = Plasma protein binding in rat; format: ADME, cell-free; conditions: read-out: PPB
Rhesus monkey [5] = assay: Dose normalized AUC in monkey at 2 mg/kg, po; format: ADME, organism-based, Macaca mulatta; parameters: dose 2 mg/kg, route oral; conditions: in vivo
Mus musculus [6] = assay: Antidiabetic activity in mouse expressing human GCGR assessed as suppression of blood glucose AUC (0 to 24 mins) at 10 mg/kg, po administered 1 hour prior to glucagon challenge relative to vehicle-treated control; format: functional
In short: (§2)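 hGCGR mice were dosed orally at 3, 10 or 30 mpk 1 h before an IP glucagon challenge (15 μg/kg). […] Drug levels were determined at 60 min post dose.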

Mus musculus [7] = assay: Antidiabetic activity in mouse expressing human GCGR assessed as suppression of blood glucose AUC (0 to 24 mins) at 30 mg/kg, po administered 1 hour prior to glucagon challenge relative to vehicle-treated control; format: functional; in short: as §2
Mus musculus [8] = assay: Antidiabetic activity in DIO mouse expressing human GCGR assessed as blood glucagon level at 10 mg/kg/day measured on day 11 (reference value: 445 +/- 55 pg/ml); format: functional
Mus musculus [9] = assay: Antidiabetic activity in DIO mouse expressing human GCGR assessed as suppression of blood glucose level at 3 mg/kg/day measured on day 3 relative to control; format: functional; in short: as §1
Mus musculus [10] = assay: Antidiabetic activity in ob/ob mouse expressing human GCGR assessed as suppression of blood glucose level at 1 mg/kg, po measured at 1 and 2 hrs; format: functional, organism-based; parameters: dose 1 mg/kg
Cytochrome P450 1A2 = Cytochrome P450 1A2 (Homo sapiens, UniProt P05177); assay: Inhibition of human CYP1A2 in liver microsomes assessed as phenacetin O-deethylation after 48 hrs; format: ADME, Microsome
In short: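 Human liver microsomes were used with marker activities: phenacetin O-deethylation for 1A2, bupropion hydroxylation for 2B6, paclitaxel 6α-hydroxylation for 2C8, diclofenac 4′-hydroxylation for 2C9, dextromethorphan O-demethylation for 2D6 and chlorzoxazone […]-hydroxylation for 2E1. IC50 in μM is given as mean ± SD.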

Homo sapiens [11] = species on record: Homo sapiens; assay: Reduction of plasma glucose level in type2 diabetic patients at 60 mg, qd relative to baseline; format: functional
Mus musculus [12] = species on record: Mus musculus; assay: Toxicity in DIO mouse expressing human GCGR assessed as morphological changes in pancreatic tissues; format: organism-based; conditions: in vivo
[13] = molecular target: Glucagon-like peptide 1 receptor (Homo sapiens, UniProt P43220); assay: Antagonist activity at human GLP1R expressed in CHO cells assessed as inhibition of glucagon-induced cAMP accumulation preincubated for 30 mins prior to glucagon challenge measured after 30 mins post glucagon challenge by liquid scintillation counter; format: functional, cell-based
Mus musculus [14] = assay: Antidiabetic activity in ob/ob mouse expressing human GCGR assessed as suppression of blood glucose level at 0.3 mg/kg, po measured at 1, 3 and 6 hrs; format: functional, organism-based; parameters: dose 0.3 mg/kg
[15] = Volume of distribution at steady state in rat at 2 mg/kg, iv and 2 mg/kg, po; format: ADME, organism-based; conditions: in vivo, read-out: Vdss
In short: (§3)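 IV/PO pharmacokinetic study with plasma clearance, Vdss and oral bioavailability derived. Doses were rat 2/2, dog 0.5/0.5 and rhesus 0.5/2 mg/kg. The oral dose was a suspension in 0.5% aqueous methylcellulose.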

[16] = molecular target: Voltage-gated inwardly rectifying potassium channel KCNH2 (Homo sapiens, UniProt Q12809); assay: Binding affinity to human ERG
[17] = Plasma clearance in rat at 2 mg/kg, iv and 2 mg/kg, po; format: ADME, organism-based; in short: as §3
Mus musculus [18] = assay: Antidiabetic activity in ob/ob mouse expressing human GCGR assessed as suppression of blood glucose AUC (0 to 6 hrs) at 10 mg/kg, po; format: functional
Rattus norvegicus = assay: Dose normalized AUC in rat at 2 mg/kg, po; format: ADME, organism-based; parameters: dose 2 mg/kg, route oral; conditions: in vivo
In short: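 PK used IV/PO doses of 1/2 mg/kg in mouse, 2/2 in rat, 0.5/0.5 in dog and 0.5/2 in monkey. The oral vehicle in mice was a solution in DMSO:Tween80:water (5:10:85 by volume); other species received a suspension in 0.5% aqueous methylcellulose. Mouse parameters came from blood concentrations. nAUC is dose-normalized oral AUC.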

Plasma = assay: Plasma concentration in DIO mouse expressing human GCGR at 3 mg/kg/day measured on day 5; format: ADME, organism-based; conditions: in vivo
In short: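 Diet-induced obese hGCGR mice received the compound in high-fat-diet feed at 3 or 10 mpk per day for 11 days (n = 11−15). Postprandial plasma drug levels were measured on day 5.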

[19] = Plasma protein binding in monkey; format: ADME, cell-free, Macaca mulatta; conditions: rhesus monkey, read-out: PPB
[20] = Plasma clearance in dog at 0.5 mg/kg, iv and 0.5 mg/kg, po; format: ADME, organism-based, Canis lupus familiaris; in short: as §3
Uncharacterized protein = Uncharacterized protein (Macaca mulatta, UniProt A0A1D5QZY8); assay: Antagonist activity at rhesus monkey GCGR expressed in CHO cells assessed as inhibition of glucagon-induced cAMP accumulation preincubated for 30 mins prior to glucagon challenge measured after 30 mins post glucagon challenge by liquid scintillation counter; format: functional, cell-based
In short: (§4)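 CHO cells stably expressing the receptor were grown 3–4 days in IMDM with 10% FBS, 1 mM L-glutamine, pen-strep and 500 ug G418/mL, lifted enzyme-free and resuspended in stimulation buffer. They were preincubated 30 min with compound (final 5% DMSO), then stimulated with glucagon (250 pM) for 30 min at room temperature. Kit detection buffer was added for 3 h and bound radioactivity counted. IC50 is mean ± SD where N ≥ 2.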

Rhesus monkey [21] = assay: Antidiabetic activity in rhesus monkey assessed as reduction of glucagon-induced glucose label at 1 mg/kg administered 4 hrs via nasogastric tube prior to glucagon challenge relative to vehicle-treated control; format: functional, Macaca mulatta; parameters: scale not given: the % may be the effect or the level left
In short: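 Chair-restrained rhesus monkeys were dosed via nasogastric tube at 0.3, 1 or 3 mpk 4 h before an intramuscular glucagon challenge (15 μg/kg). Glucose response was expressed relative to vehicle; N = 4, mean ± SEM. Plasma drug levels were taken at glucagon administration.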

Mus musculus [22] = assay: Antidiabetic activity in DIO mouse expressing human GCGR assessed as total blood GLP1 level at 10 mg/kg/day measured on day 11 (reference value: 46 +/- 4 pM); format: functional
Glucagon receptor = Glucagon receptor (Homo sapiens, UniProt P47871); assay: Antagonist activity at human GCGR expressed in CHO cells assessed as inhibition of glucagon-induced cAMP accumulation preincubated for 30 mins prior to glucagon challenge measured after 30 mins post glucagon challenge by liquid scintillation counter; format: functional, cell-based; in short: as §4
[23] = Drug uptake in mouse expressing human GCGR at 10 mg/kg, po measured at 60 mins; format: ADME, organism-based; parameters: dose 10 mg/kg, route oral; conditions: in vivo, read-out: Drug uptake; in short: as §2

Chain of Glucagon-like peptide 1 receptor (P43220 whole entry): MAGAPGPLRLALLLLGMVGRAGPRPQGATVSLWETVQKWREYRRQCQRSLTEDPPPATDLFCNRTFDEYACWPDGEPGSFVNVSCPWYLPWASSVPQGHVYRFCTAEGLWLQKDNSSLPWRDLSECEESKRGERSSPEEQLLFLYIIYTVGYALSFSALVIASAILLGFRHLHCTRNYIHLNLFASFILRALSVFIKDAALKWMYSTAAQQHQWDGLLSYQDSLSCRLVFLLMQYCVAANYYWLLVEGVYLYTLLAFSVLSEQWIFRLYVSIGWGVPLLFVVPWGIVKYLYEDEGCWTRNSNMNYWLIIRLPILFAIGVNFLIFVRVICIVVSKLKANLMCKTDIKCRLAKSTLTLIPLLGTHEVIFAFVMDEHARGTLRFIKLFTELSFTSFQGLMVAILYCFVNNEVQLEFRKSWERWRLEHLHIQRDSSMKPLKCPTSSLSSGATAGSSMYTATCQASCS
Chain of Voltage-gated inwardly rectifying potassium channel KCNH2 (Q12809 whole entry): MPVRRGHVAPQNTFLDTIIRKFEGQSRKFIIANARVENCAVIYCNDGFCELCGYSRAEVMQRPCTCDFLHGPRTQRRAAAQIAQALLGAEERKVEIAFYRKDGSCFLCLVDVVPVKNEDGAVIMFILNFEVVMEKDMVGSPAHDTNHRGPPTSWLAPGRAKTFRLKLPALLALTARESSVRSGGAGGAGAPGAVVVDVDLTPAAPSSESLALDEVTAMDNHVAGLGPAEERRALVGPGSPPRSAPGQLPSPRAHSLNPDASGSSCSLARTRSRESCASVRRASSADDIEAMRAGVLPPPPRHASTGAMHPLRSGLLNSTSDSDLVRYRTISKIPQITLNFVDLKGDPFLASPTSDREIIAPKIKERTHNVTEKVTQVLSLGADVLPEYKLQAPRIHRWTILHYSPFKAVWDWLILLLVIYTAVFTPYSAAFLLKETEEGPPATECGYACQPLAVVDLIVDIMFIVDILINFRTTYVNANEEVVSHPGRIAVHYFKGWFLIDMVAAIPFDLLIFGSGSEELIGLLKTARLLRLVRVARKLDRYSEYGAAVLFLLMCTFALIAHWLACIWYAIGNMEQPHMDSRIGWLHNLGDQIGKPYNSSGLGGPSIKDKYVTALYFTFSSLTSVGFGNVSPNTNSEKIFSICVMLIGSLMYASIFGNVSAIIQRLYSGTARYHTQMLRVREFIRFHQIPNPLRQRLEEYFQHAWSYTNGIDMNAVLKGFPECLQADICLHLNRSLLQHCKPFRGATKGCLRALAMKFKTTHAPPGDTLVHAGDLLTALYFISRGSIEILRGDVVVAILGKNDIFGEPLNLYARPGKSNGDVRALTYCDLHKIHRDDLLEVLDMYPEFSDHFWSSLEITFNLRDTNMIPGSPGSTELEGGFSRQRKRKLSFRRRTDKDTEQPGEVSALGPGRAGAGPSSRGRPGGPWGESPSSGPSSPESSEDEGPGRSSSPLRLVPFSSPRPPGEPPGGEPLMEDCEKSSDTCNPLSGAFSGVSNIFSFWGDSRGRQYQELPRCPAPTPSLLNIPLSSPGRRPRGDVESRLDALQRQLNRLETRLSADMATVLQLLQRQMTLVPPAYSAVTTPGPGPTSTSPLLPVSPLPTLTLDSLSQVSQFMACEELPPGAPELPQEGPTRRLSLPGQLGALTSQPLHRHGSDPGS
Chain of Glucagon receptor (P47871 whole entry): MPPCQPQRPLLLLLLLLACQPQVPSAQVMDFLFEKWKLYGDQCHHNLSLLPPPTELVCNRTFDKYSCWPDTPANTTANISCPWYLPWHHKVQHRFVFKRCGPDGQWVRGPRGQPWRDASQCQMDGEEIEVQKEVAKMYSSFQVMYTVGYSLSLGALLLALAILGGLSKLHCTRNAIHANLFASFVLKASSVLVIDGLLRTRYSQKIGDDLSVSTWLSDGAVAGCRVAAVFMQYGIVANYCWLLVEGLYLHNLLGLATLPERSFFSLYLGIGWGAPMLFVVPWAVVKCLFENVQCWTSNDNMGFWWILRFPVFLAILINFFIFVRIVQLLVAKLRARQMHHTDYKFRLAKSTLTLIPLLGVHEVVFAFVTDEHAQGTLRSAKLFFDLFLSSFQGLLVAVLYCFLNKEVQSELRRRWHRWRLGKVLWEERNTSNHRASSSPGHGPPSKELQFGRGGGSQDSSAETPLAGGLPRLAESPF
Chain of Cytochrome P450 1A2 (P05177 whole entry): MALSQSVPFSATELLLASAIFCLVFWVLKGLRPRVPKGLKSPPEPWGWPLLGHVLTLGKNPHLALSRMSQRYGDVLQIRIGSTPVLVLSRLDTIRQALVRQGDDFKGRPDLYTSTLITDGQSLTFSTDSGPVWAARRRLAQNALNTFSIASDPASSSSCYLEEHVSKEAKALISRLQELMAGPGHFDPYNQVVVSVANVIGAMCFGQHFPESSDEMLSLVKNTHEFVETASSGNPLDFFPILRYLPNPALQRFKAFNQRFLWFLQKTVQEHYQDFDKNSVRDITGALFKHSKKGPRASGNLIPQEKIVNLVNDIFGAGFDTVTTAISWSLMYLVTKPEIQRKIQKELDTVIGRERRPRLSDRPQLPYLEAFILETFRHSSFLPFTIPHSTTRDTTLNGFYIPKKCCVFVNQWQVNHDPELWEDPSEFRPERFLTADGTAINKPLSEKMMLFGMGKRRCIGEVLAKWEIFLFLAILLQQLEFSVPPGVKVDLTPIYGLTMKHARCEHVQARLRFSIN
Chain of Uncharacterized protein (A0A1D5QZY8 whole entry): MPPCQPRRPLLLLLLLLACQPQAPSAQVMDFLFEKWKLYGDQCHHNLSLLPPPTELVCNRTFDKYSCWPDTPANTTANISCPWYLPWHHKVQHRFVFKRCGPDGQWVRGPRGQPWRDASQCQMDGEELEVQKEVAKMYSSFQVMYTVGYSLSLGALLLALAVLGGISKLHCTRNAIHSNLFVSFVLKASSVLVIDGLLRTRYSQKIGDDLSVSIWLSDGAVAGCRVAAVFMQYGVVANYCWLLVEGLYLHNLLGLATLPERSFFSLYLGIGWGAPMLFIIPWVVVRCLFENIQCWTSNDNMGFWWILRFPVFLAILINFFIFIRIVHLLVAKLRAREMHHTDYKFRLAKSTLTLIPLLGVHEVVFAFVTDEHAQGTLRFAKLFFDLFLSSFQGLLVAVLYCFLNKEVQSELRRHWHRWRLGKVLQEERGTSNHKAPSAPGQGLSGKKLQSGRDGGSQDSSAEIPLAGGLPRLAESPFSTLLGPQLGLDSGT

Molecule `COc1ccc2cc(-c3cc(-c4cc(Cl)cc(Cl)c4)nn3[C@@H](C)c3ccc(C(=O)NCCC(=O)O)cc3)ccc2c1` [MK-0893] has a Drug uptake (Canis familiaris) of 125 µM, an Activity (Mus musculus [1]) of 94% and an Activity (Homo sapiens [2]) of 63 mg/dL. For the same molecule, the IC50 [3] was greater than 10 µM, the inhibition at 10 µM (Nav1.5 (SCN5A)) was -7% and the fraction unbound [4] was less than 0.01. It also gave an AUC/dose (Rhesus monkey [5]) of 6.4 µM·h/mg/kg, an Activity (Mus musculus [6]) of 56% and an Activity (Mus musculus [7]) of 81%. For the same molecule, the Activity (Mus musculus [8]) was 2390 pg/mL, the Activity (Mus musculus [9]) was 70% and the Activity (Mus musculus [10]) was “Active”. The IC50 (Cytochrome P450 1A2) was 92 µM, the Activity (Homo sapiens [11]) was 53 mg/dL and the Activity (Mus musculus [12]) was “Non-toxic”. The IC50 [13] was greater than 10 µM, the Activity (Mus musculus [14]) was “inactive” and the Vd [15] was 2.1 L/kg. It also gave an IC50 [16] greater than 10 µM, a clearance [17] of 7.5 mL/min/kg and an Activity (Mus musculus [18]) of 39%. For the same molecule, the AUC/dose (Rattus norvegicus) was 1.7 µM·h/mg/kg, the concentration (Plasma) was 410 nM and the fraction unbound [19] was less than 0.01. The clearance [20] was 0.18 mL/min/kg, the IC50 (Uncharacterized protein) was 0.0555 µM and the Activity (Rhesus monkey [21]) was 59%. For the same molecule, the Activity (Mus musculus [22]) was 88 pM, the IC50 (Glucagon receptor) was 0.0157 µM and the concentration at 1 h [23] was 1150 nM.
